Screens deposited in PubChem BioAssay by Sanford-Burnham Center for Chemical Genomics.
Hits are enriched below; roughly 3.1% of the tested compounds scored in any of these assays.
SENP7 block = SENP7 protease inhibitors, primary screen, biochemical, luminescence, uHTS. recombinant SENP7, Z-RLRGG-aminoluciferin luminescence, 40 min. hit rate 1.5% among 330,000. AID 434973, 2010. Sentrin-specific protease 7 (Homo sapiens), Q9BQF6. inhibition, % at 5 µM;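 active = inhibition above about 50% at the single test dose, limit read from the data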;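 also: plate controls were DMSO with enzyme for no effect and no enzyme buffer wells for full effect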
SENP6 block = SENP6 protease inhibitors, primary screen, biochemical, luminescence, uHTS | Sentrin-specific protease 6 (Homo sapiens), Q9GZR1 | Recombinant SENP6 catalytic domain, aminoluciferin luminescence | inhibition, % at 10 µM | hit rate 1.8% among 330,000 | AID 2599, 2010;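 active = inhibition above about 50% at the single tested dose, limit read from the data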;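 also: plate controls were DMSO wells with enzyme for no effect and DMSO wells lacking enzyme for full effect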
SENP8 block-1 = SENP8 protease inhibitors, primary screen, biochemical, luminescence. inhibition, % at 10 µM. Sentrin-specific protease 8 (Homo sapiens), Q96LD8. purified SENP8, Z-RLRGG-aminoluciferin cleavage. hit rate 1.2% among 330,000. AID 2540, 2010; in the data active = inhibition above about 50%
SENP8 block-2 = human SENP8 protease inhibitors, primary screen, biochemical, fluorescence, Nedd8 protein substrate, uHTS; recombinant SENP8; hit rate 0.64% among 360,000; inhibition, % at 20 µM; Sentrin-specific protease 8 (Homo sapiens), Q96LD8; AID 602440, 2012; in the data active = inhibition mostly above about 40%, no sharp cut-off; inactive = mostly below about 27%
Apaf1 inhib = inhibitors of human Apaf-1 apoptosome, primary screen, biochemical, DEVD-Rh110 fluorescence, uHTS; hit rate 0.71% among 330,000; inhibition, % at 20 µM; reconstituted apoptosome caspase-3 activity; active = inhibition of at least 40% at 20 µM;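 also: plate controls were DMSO wells for no effect and DEVD-CHO caspase inhibitor wells for full effect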
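Medium: Hepes buffer, pH 7.5 / System: biochemical Apaf-1 apoptosome reconstitution / Measured by: Rh110 fluorescence, excitation 480 nm, emission 540 nm / Times: compound with Apaf-1, dATP, procaspase-3 30 min, then 50 min reaction, room temperature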
UBC13 inh = UBC13 polyubiquitin chain formation inhibitors, primary screen, biochemical, TR-FRET, uHTS. Ubiquitin-conjugating enzyme E2 N (Homo sapiens), P61088. inhibition, % at 20 µM. hit rate 0.47% among 330,000. AID 485273, 2010; in the data active = inhibition above about 45%, passing the limit was not always enough
SENP8 conf = SENP8 protease inhibitors, retest, confirmation, biochemical, luminescence, single concentration; Recombinant SENP8, Z-RLRGG-aminoluciferin luminescence, 60 min; inhibition, % at 12.5 µM; AID 488912, 2010; hit rate 40% among 6,200; shares compounds with SENP7 block;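 active = mean inhibition across replicates above about 50%, limit read from the data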
SENP6 confirm = SENP6 protease inhibitors, confirmation, biochemical, luminescence, single concentration; shares compounds with SENP7 block; recombinant SENP6, Z-RLRGG-aminoluciferin luminescence; inhibition, % at 12.5 µM; hit rate 58% among 6,200
SENP7 confirm = SENP7 protease inhibitors, retest, confirmation, biochemical, luminescence, single concentration; inhibition, % at 12.5 µM; shares compounds with SENP7 block; hit rate 69% among 6,200; recombinant SENP7, Z-RLRGG-aminoluciferin luminescence, 40 min; AID 488917, 2010
Casp3 select = caspase-3 protease inhibitors, confirmation, selectivity assay for SENP inhibitor project, biochemical, single concentration. purified caspase-3, Z-DEVD-aminoluciferin luminescence, 60 min. shares compounds with SENP7 block. hit rate 60% among 6,200. inhibition, % at 12.5 µM;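 active = mean inhibition above about 50%, limit read from the data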;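 also: plate controls were enzyme with DMSO for no effect and wells without caspase-3 for full effect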
SENP luc ctr = interferes with luciferase luminescence in SENP counter-screen. shares compounds with SENP7 block. AID 488919. hit rate 39% among 6,200. inhibition, % at 12.5 µM. Pre-incubated SENP8/Z-RLRGG-aminoluciferin, luciferase luminescence interference;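 active = mean inhibition above about 50% when retested at one dose, limit read from the data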;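 also: plate controls were DMSO wells with completed reaction for no effect and substrate without enzyme for full effect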
* marks the source's active call; other numbers are inactive results; x = no result shown.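 The calls were made as follows, unless noted: active = mean inhibition above about 50% in the one-dose retest (limit read from the data); inactive = the rest.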

SMILES	SENP7 block	SENP6 block	SENP8 block-1	SENP8 block-2	Apaf1 inhib	UBC13 inh	SENP8 conf	SENP6 confirm	SENP7 confirm	Casp3 select	SENP luc ctr
CC(=C/c1ccco1)/C=N/N1CCN(c2ccccc2)CC1	95*	97*	92*	13	1	2	3	54*	34	68*	16
Cc1ccc(S(=O)(=O)N2CCCCC2)cc1NCC(=O)Nc1ccc(Br)cc1F	x	x	x	6	x	x	x	x	x	x	x
O=C(/C=C/c1ccc(Cl)cc1Cl)N1CCc2ccccc21	92*	70*	51*	11	5	-8	35	31	26	64*	13
COc1ccccc1Cc1c(C(C)(C)C)nc2c3ccccc3ccn12	x	x	x	-133	x	x	x	x	x	x	x
O=C(Nc1nccs1)c1cc(Cl)nc2ccccc12	0	-1	0	11	-4	2	x	x	x	x	x
CC1=C(C(=O)N(C(C)C)C(C)C)CC(CC(=O)NCCc2ccccn2)C(=O)N1CCCN1CCCC1=O (stereo not drawn)	x	x	x	15	x	x	x	x	x	x	x
O=S1(=O)CC/C(=N/Nc2ccccn2)c2cc(F)ccc21	63*	-15	-7	8	-8	-15	4	7	8	4	2
CCc1ccc(NC(=O)Nc2ccon2)cc1	52*	23	19	21	8	-1	42	35	70*	52*	44
COc1cccc(C(NC(C)=O)c2nc(-c3ccccc3C)cs2)c1 (stereo not drawn)	x	x	x	14	x	x	x	x	x	x	x
COc1ccc(-c2csc(NC(=O)c3ccco3)n2)cc1	25	56*	28	-55	5	1	43	38	75*	32	30
Cc1cc(C)c(NC(=O)CSc2nnc(-c3ccncc3)n2Cc2ccco2)c(C)c1	70*	-27	-7	11	-1	1	7	8	1	4	2
COc1cc(SC)ccc1C(=O)Nc1ncc(C)s1	94*	96*	89*	-170	13	1	90*	91*	100*	89*	35
Cc1cccc(-c2ccc(O)cc2CN2CCN(c3ncc(Cc4ccccc4)cn3)CC2)c1	x	x	x	11	x	x	x	x	x	x	x
CCOc1ccccc1N=Nc1c(C)[nH]n(C(N)=S)c1=O	-8	-15	-3	29	8	-87	x	x	x	x	x
O=c1c(-c2ccco2)nc2ccccc2n1C(c1ccccn1)c1nc2ccccc2[nH]1 (stereo not drawn)	x	x	x	-410	x	x	x	x	x	x	x
COc1ccc(NC(=O)c2cnn(-c3ccccc3)c2C)cc1	90*	90*	80*	10	-18	8	-8	82*	97*	92*	56*
CCCOc1cccc(C(=O)Nc2ccc3c(c2)OCCO3)c1	66*	77*	53*	24	-3	-3	69*	67*	86*	59*	55*
Cc1ccc(C)c(OCCC(=O)N2CCN(S(=O)(=O)c3cc(F)ccc3F)CC2)c1	-5	-8	-13	-2	22	8	x	x	x	x	x
Cc1cc(/C(N)=N/OC(=O)c2ccccc2Cl)no1	88*	81*	77*	22	-3	1	85*	84*	97*	93*	86*
CC(C)(C)C(=O)OCc1nc(-c2ccc(F)cc2)cs1	45	52*	24	16	10	-2	-4	27	71*	25	6
Cc1ccc2nc(-c3cc(N)cc(N)c3)oc2c1	11	25	16	-324	10	-35	x	x	x	x	x
CCN(CC)S(=O)(=O)c1cccc(NC(=O)COC(=O)/C=C/c2ccco2)c1	-1	-2	0	13	2	8	x	x	x	x	x
CC1=NN(C(N)=S)C(=O)C1N=Nc1cccc(Cl)c1C (stereo not drawn)	59*	94*	85*	15	-15	-25	95*	94*	100*	88*	83*
Cc1ccccc1-c1nc2sc3c(c2c(=O)n1N)CCCC3	-5	5	7	-28	17	-10	x	x	x	x	x
CC(=O)NC12CC3CC(C1)CC(C(=O)Nc1cccc(S(=O)(=O)N4CCCCCC4)c1)(C3)C2	x	x	x	12	x	x	x	x	x	x	x
SMILES	SENP7 block	SENP6 block	SENP8 block-1	SENP8 block-2	Apaf1 inhib	UBC13 inh	SENP8 conf	SENP6 confirm	SENP7 confirm	Casp3 select	SENP luc ctr
Cc1noc(NS(=O)(=O)c2ccc(NC(=O)c3cnc4scc(C)n4c3=O)cc2)c1C	18	67*	46	-20	4	-13	39	38	69*	82*	49
COc1ccc(-c2nsc3c(N4CCN(S(=O)(=O)c5ccccc5F)CC4)ncnc23)cc1	8	-4	6	-138	-16	11	x	x	x	x	x
C=CCn1c(O)c(N=NC(=S)Nc2ccccc2F)c2ccccc21	-2	9	-6	23	4	-39	x	x	x	x	x
Cc1nnc(SCC(=O)NCc2ccc3c(c2)OCO3)s1	-3	-15	-5	8	-7	4	x	x	x	x	x
O=C(N/N=C/c1ccc([N+](=O)[O-])s1)c1ccncc1	21	58*	12	34	-9	-31	7	44	10	6	-3
COc1cc(-c2noc(-c3cccc(Cl)c3)n2)cc(OC)c1OC	2	-4	-2	13	8	2	x	x	x	x	x
Cc1ccc(Cl)cc1-c1cc(C(=O)NCC2CCCCC2)[nH]n1	x	x	x	10	x	x	x	x	x	x	x
CCOC(=O)c1c(CSC(=N)N)n(-c2ccc(C)cc2)c2cc(Br)c(OC(C)=O)cc12	8	10	10	27	46*	56*	x	x	x	x	x
COC(=O)c1nc(-c2ccc(C)cc2)[nH]c1C(C)(C)C	x	x	x	16	x	x	x	x	x	x	x
Cc1ccc(O)c(C(=O)c2cnn(-c3ccccc3)c2)c1	40	53*	18	20	18	6	4	47	20	32	13
